Test results from ChEMBL document CHEMBL4007430, “Synthesis and Cytostatic and Antiviral Profiling of Thieno-Fused 7-Deazapurine Ribonucleosides” (J Med Chem, 2017).

What was measured:
[1] = Cytotoxicity against human HuH7 cells; type: cell-based, Huh-7
HepG2 = assay: Cytotoxicity against human HepG2 cells assessed as reduction in cell viability after 72 hrs by XTT assay; type: functional, cell-based; conditions: HepG2, 72 h
How it was run: (§1)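 Cells were incubated with compound for 3 days. Viability was then measured with the XTT tetrazolium assay.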

CCRF-CEM [2] = assay: Induction of apoptosis in human CCRF-CEM cells assessed as accumulation at subG1 phase at IC50 after 24 hrs by propidium iodide staining-based flow cytometric analysis (reference value: 2.32%); type: functional
CCRF-CEM [3] = assay: Inhibition of RNA synthesis in human CCRF-CEM cells assessed as decrease in BrU incorporation by measuring synthesized RNA levels at IC50 after 24 hrs by propidium iodide staining-based flow cytometric method (reference value: 53.09%); type: functional
CCRF-CEM [4] = assay: Cell cycle arrest in human CCRF-CEM cells assessed as accumulation at G0/G1 phase at IC50 after 24 hrs by propidium iodide staining-based flow cytometric analysis (reference value: 41.11%); type: functional
CCRF-CEM [5] = assay: Inhibition of mitosis in human CCRF-CEM cells assessed as pH3Ser10 positive cells after 24 hrs by flow cytometric analysis; type: functional, cell-based
[6] = Cytotoxicity against human K562-TAX cells assessed as cell growth inhibition after 72 hrs by MTS assay; type: functional, cell-based
How it was run: (§2)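 Cells were exposed to compound for 3 days, then stained with MTS as a quantitative metabolic read-out. IC50 is the concentration that inhibits cell growth by 50%.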

CCRF-CEM [7] = assay: Cell cycle arrest in human CCRF-CEM cells assessed as accumulation at S phase at IC50 after 24 hrs by propidium iodide staining-based flow cytometric analysis (reference value: 44.20%); type: functional
CCRF-CEM [8] = assay: Cell cycle arrest in human CCRF-CEM cells assessed as accumulation at G2/M phase at 5 times IC50 after 24 hrs by propidium iodide staining-based flow cytometric analysis (reference value: 14.70%); type: functional
CCRF-CEM [9] = assay: Inhibition of DNA synthesis in human CCRF-CEM cells assessed as decrease in BrdU incorporation by measuring synthesized DNA levels at IC50 after 24 hrs by propidium iodide staining-based flow cytometric analysis (reference value: 52.66%); type: functional
MRC5 = assay: Cytotoxicity against human MRC5 cells assessed as cell growth inhibition after 72 hrs by MTS assay; type: cell-based; conditions: MRC5, 72 h; how it was run: as §2
CCRF-CEM [10] = assay: Cell cycle arrest in human CCRF-CEM cells assessed as accumulation at S phase at 5 times IC50 after 24 hrs by propidium iodide staining-based flow cytometric analysis (reference value: 44.20%); type: functional
Hepatitis C virus [11] = assay: Anti-HCV activity against Hepatitis C virus genotype 2a infected in human Huh7 replicon cells after 96 hrs by luciferase reporter gene assay; type: functional, cell-based, Hepacivirus hominis; conditions: Huh-7, 96 h
CCRF-CEM [12] = assay: Cytotoxicity against human CCRF-CEM cells assessed as cell growth inhibition after 72 hrs by MTS assay
A549 = assay: Cytotoxicity against human A549 cells assessed as cell growth inhibition after 72 hrs by MTS assay; type: functional, cell-based; conditions: A549, 72 h; how it was run: as §2
CCRF-CEM [13] = assay: Inhibition of RNA synthesis in human CCRF-CEM cells assessed as decrease in BrU incorporation by measuring synthesized RNA levels at 5 times IC50 after 24 hrs by propidium iodide staining-based flow cytometric method (reference value: 53.09%); type: functional
CCRF-CEM [14] = assay: Inhibition of DNA synthesis in human CCRF-CEM cells assessed as decrease in BrdU incorporation by measuring synthesized DNA levels at 5 times IC50 after 24 hrs by propidium iodide staining-based flow cytometric analysis (reference value: 52.66%); type: functional
CCRF-CEM [15] = assay: Inhibition of mitosis in human CCRF-CEM cells assessed as pH3Ser10 positive cells at IC50 after 24 hrs by flow cytometric analysis (reference value: 1.74%); type: functional
HeLa S3 = assay: Cytotoxicity against human HeLaS3 cells assessed as reduction in cell viability after 72 hrs by XTT assay; type: functional, cell-based; conditions: HeLa S3, 72 h; how it was run: as §1
CCRF-CEM [16] = assay: Cell cycle arrest in human CCRF-CEM cells assessed as accumulation at G0/G1 phase at 5 times IC50 after 24 hrs by propidium iodide staining-based flow cytometric analysis (reference value: 41.11%); type: functional
U2OS = assay: Cytotoxicity against human U2OS cells assessed as cell growth inhibition after 72 hrs by MTS assay; type: functional, cell-based
K562 = assay: Cytotoxicity against human K562 cells assessed as cell growth inhibition after 72 hrs by MTS assay; type: functional, cell-based; conditions: K562, 72 h; how it was run: as §2
HCT-116 [17] = assay: Cytotoxicity against human HCT116 cells assessed as cell growth inhibition after 72 hrs by MTS assay; type: functional, cell-based; conditions: HCT-116, 72 h; how it was run: as §2
BJ = assay: Cytotoxicity against human BJ cells assessed as cell growth inhibition after 72 hrs by MTS assay; type: cell-based; how it was run: as §2
[18] = Cytotoxicity against mrp-1/mdr-1 overexpressing human CEM-DNR-bulk cells assessed as cell growth inhibition after 72 hrs by MTS assay; type: functional, cell-based
How it was run: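 Cells were exposed to compound for 3 days, then stained with MTS as a quantitative metabolic read-out.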

Hepatitis C virus [19] = assay: Anti-HCV activity against Hepatitis C virus genotype 1b infected in human Huh7 replicon cells after 96 hrs by luciferase reporter gene assay; type: functional, cell-based, Hepacivirus hominis; conditions: Huh-7, 96 h
HCT-116 [20] = assay: Cytotoxicity against p53 deficient human HCT116 cells assessed as cell growth inhibition after 72 hrs by MTS assay; type: functional, cell-based; conditions: HCT-116, 72 h; how it was run: as §2
CCRF-CEM [21] = assay: Cell cycle arrest in human CCRF-CEM cells assessed as accumulation at G2/M phase at IC50 after 24 hrs by propidium iodide staining-based flow cytometric analysis (reference value: 14.70%); type: functional
CCRF-CEM [22] = assay: Inhibition of mitosis in human CCRF-CEM cells assessed as pH3Ser10 positive cells at 5 times IC50 after 24 hrs by flow cytometric analysis (reference value: 1.74%); type: functional
HL-60 = assay: Cytotoxicity against human HL60 cells assessed as reduction in cell viability after 72 hrs by XTT assay; type: functional, cell-based; conditions: HL-60, 72 h; how it was run: as §1
CCRF-CEM [23] = assay: Induction of apoptosis in human CCRF-CEM cells assessed as accumulation at subG1 phase at 5 times IC50 after 24 hrs by propidium iodide staining-based flow cytometric analysis (reference value: 2.32%); type: functional

SMILES | CC50 [1] [µM] | IC50 (HepG2) [nM] | Activity (CCRF-CEM [2]) [%] | BrU+ cells (%) (CCRF-CEM [3]) | Activity (CCRF-CEM [4]) [%] | Activity (CCRF-CEM [5]) | IC50 [6] [µM] | Activity (CCRF-CEM [7]) [%] | Activity (CCRF-CEM [8]) [%] | BrdU+ cells (%) (CCRF-CEM [9]) | IC50 (MRC5) [µM] | Activity (CCRF-CEM [10]) [%] | EC50 (Hepatitis C virus [11]) [nM] | IC50 (CCRF-CEM [12]) [nM] | IC50 (A549) [nM] | BrU+ cells (%) (CCRF-CEM [13]) | BrdU+ cells (%) (CCRF-CEM [14]) | pH3Ser10+ cells (%) (CCRF-CEM [15]) | IC50 (HeLa S3) [nM] | Activity (CCRF-CEM [16]) [%] | also measured
COc1ncnc2c1c1ccsc1n2[C@@H]1O[C@H](CO)[C@@H](O)[C@H]1O | > 44.4 | 1330 | 2.55 | 28.75 | 35.73 | Dose-dependent effect | 11.1 | 45.01 | 12.27 | 62.59 | > 50 | 63.97 | 400 | 220 | 1230 | 8.31 | 55.12 | 1.17 | 230 | 23.76 | IC50 (U2OS): 930 nM; IC50 (K562): 1060 nM; IC50 (HCT-116 [17]): 610 nM; IC50 (BJ): 7490 nM; IC50 [18]: > 50 µM; EC50 (Hepatitis C virus [19]): 230 nM; IC50 (HCT-116 [20]): 640 nM; Activity (CCRF-CEM [21]): 19.25%; pH3Ser10+ cells (%) (CCRF-CEM [22]): 0.38%; IC50 (HL-60): 570 nM; Activity (CCRF-CEM [23]): 11.22%
Cc1ncnc2c1c1ccsc1n2[C@@H]1O[C@H](CO)[C@@H](O)[C@H]1O | > 44.4 | 470 | 2.35 | 38.29 | 40.67 | Dose-dependent effect | 47.6 | 45.57 | 13.74 | 54.48 | > 50 | 51.16 | 240 | 30 | 720 | 18.84 | 54.08 | 1.37 | 570 | 35.09 | IC50 (U2OS): 560 nM; IC50 (K562): 460 nM; IC50 (HCT-116 [17]): 400 nM; IC50 (BJ): > 50000 nM; IC50 [18]: 33.9 µM; EC50 (Hepatitis C virus [19]): 60 nM; IC50 (HCT-116 [20]): 330 nM; Activity (CCRF-CEM [21]): 13.76%; pH3Ser10+ cells (%) (CCRF-CEM [22]): 1.37%; IC50 (HL-60): 370 nM; Activity (CCRF-CEM [23]): 3.83%
COc1ncnc2c1c1sccc1n2[C@@H]1O[C@H](CO)[C@@H](O)[C@H]1O | 13.9 to 29.2 | 150 | 11.17 | 34.93 | 34.35 | Dose-dependent effect | 4.05 | 50.91 | 5.86 | 56 | 25.2 | 75.47 | 15000 | 130 | 220 | 26.27 | 63.58 | 1.07 | 900 | 18.67 | IC50 (U2OS): 460 nM; IC50 (K562): 200 nM; IC50 (HCT-116 [17]): 130 nM; IC50 (BJ): 400 nM; IC50 [18]: 61.8 µM; EC50 (Hepatitis C virus [19]): 950 nM; IC50 (HCT-116 [20]): 130 nM; Activity (CCRF-CEM [21]): 14.73%; pH3Ser10+ cells (%) (CCRF-CEM [22]): 0.41%; IC50 (HL-60): 110 nM; Activity (CCRF-CEM [23]): 17.46%
Cc1ncnc2c1c1sccc1n2[C@@H]1O[C@H](CO)[C@@H](O)[C@H]1O | > 44.4 | 440 | 13.5 | 33.92 | 29.74 | Dose-dependent effect | 0.72 | 57.85 | 15.1 | 50.76 | 1.66 | 56.18 | 60 | 20 | 210 | 47.83 | 60.89 | 0.89 | 720 | 28.72 | IC50 (U2OS): 200 nM; IC50 (K562): 140 nM; IC50 (HCT-116 [17]): 50 nM; IC50 (BJ): 150 nM; IC50 [18]: > 50 µM; EC50 (Hepatitis C virus [19]): 110 nM; IC50 (HCT-116 [20]): 70 nM; Activity (CCRF-CEM [21]): 12.41%; pH3Ser10+ cells (%) (CCRF-CEM [22]): 3.55%; IC50 (HL-60): 210 nM; Activity (CCRF-CEM [23]): 16.72%
